In general, inhibition refers to how much of the control response was suppressed. A high value points to a response far below the control. In general, IC50 refers to the concentration at which inhibition is half-maximal. A lower IC50 goes with higher potency. A word on the MIC90: it is the lowest concentration that inhibits either 90% of growth or 90% of the strains tested, depending on the study. A lower MIC90 goes with greater potency. A word on the MIC99: it is the lowest concentration that inhibits either 99% of growth or 99% of the strains tested, depending on the study. A higher MIC99 goes with lower susceptibility.

Results on twelve compounds are retold here after ChEMBL document CHEMBL3352424, “Synthesis, biological evaluation and 3D-QSAR study of hydrazide, semicarbazide and thiosemicarbazide derivatives of 4-(adamantan-1-yl)quinoline as anti-tuberculosis agents” (Eur J Med Chem, 2014).

Data set [1] concerns Mycobacterium tuberculosis. The experiment in a line: Antitubercular activity against Mycobacterium tuberculosis H37Rv strain at 1.56 ug/ml by microplate alamar blue assay. Format: functional. Background: The colour change of resazurin is a common sign of viable cells or microbes.
The test system of data set [2] is Mycobacterium tuberculosis. The experiment in a line: Antitubercular activity against Mycobacterium tuberculosis H37Rv strain by BACTEC 460 radiometric assay. Type of data set: functional, organism-based.
The subject of data set [3] is Mycobacterium tuberculosis. Kind of data set: Antitubercular activity against Mycobacterium tuberculosis H37Rv strain at 6.25 ug/ml by microplate alamar blue assay. Type of data set: functional.
The test system of a further data set is L929. The experiment in a line: Cytotoxicity against mouse L929 cells assessed as reduction in cell viability up to 200 ug/ml after 5 days by MTT assay. Type of data set: cell-based. Particulars: l929, 120 h. An outline of the steps: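 MTT viability assay in mouse fibroblasts, run on compounds active against TB, with 200 µg/mL as the highest test concentration.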

Data set [4] deals with Mycobacterium tuberculosis. The experiment in a line: Antitubercular activity against Mycobacterium tuberculosis H37Rv strain. Format: functional.

Values after ≈ are worked out from the molar mass of the structure shown.

In data set [1], `O=C(NNC(=O)c1cc(C23CC4CC(CC(C4)C2)C3)c2ccccc2n1)Nc1ccc(OC(F)(F)F)cc1` gave an inhibition at 1.56 µg/mL of 50%. For the same compound, in data set [2], half-maximal inhibition (IC50) required 427 nM and the MIC90 turned out to be 3.12 µg/mL (≈ 5.96 µM). This compound also came in with an inhibition at 6.25 µg/mL in data set [3] of 99%. Moreover, in the data set on L929, the Activity result was “Non-toxic”.
`NNC(=O)c1cc(C23CC4CC(CC(C4)C2)C3)c2ccccc2n1` gave an MIC99 in data set [4] of 3.12 µg/mL (≈ 9.72 µM). Further, the Activity result in the data set on L929 is reported as “Non-toxic”.
In the case of `O=C(NNC(=O)C12CC3CC(CC(C3)C1)C2)c1cc(C23CC4CC(CC(C4)C2)C3)c2ccccc2n1`, in data set [2], the IC50 is 1950 nM and the MIC90 was determined as 6.25 µg/mL (≈ 12.9 µM). The same compound returned an inhibition at 6.25 µg/mL in data set [3] of 87%. Also, in the data set on L929, the Activity entry is “Non-toxic”.
The corresponding values for `O=C(NNC(=O)c1cc(C23CC4CC(CC(C4)C2)C3)c2ccccc2n1)c1ccccc1` are 107000 nM, 6.25 µg/mL (≈ 14.7 µM), 12% and “Non-toxic”.
The corresponding values for `O=C(NNC(=O)c1cccc2ccccc12)c1cc(C23CC4CC(CC(C4)C2)C3)c2ccccc2n1` are 4470 nM, 6.25 µg/mL (≈ 13.1 µM), 88% and “Non-toxic”.
The corresponding values for `O=C(NNC(=O)c1cc(C23CC4CC(CC(C4)C2)C3)c2ccccc2n1)NC12CC3CC(CC(C3)C1)C2` are 24500 nM, 6.25 µg/mL (≈ 12.5 µM), 34% and “Non-toxic”.
As for `O=C(NNC(=O)c1cc(C23CC4CC(CC(C4)C2)C3)c2ccccc2n1)c1ccncc1`, in data set [2], the half-maximal inhibitory concentration (IC50) was 11500 nM and the MIC90 was determined as 6.25 µg/mL (≈ 14.7 µM). The compound also came in with an inhibition at 6.25 µg/mL in data set [3] of 56%. Further, the Activity entry in the data set with L929 is on record as “Non-toxic”.
Take `CC(C)(C)NC(=S)NNC(=O)c1cc(C23CC4CC(CC(C4)C2)C3)c2ccccc2n1`: in data set [2], the half-inhibitory concentration (IC50) was 1580 nM and the MIC90 worked out at 6.25 µg/mL (≈ 14.3 µM). The compound also showed an inhibition at 6.25 µg/mL in data set [3] of 90%. Also, the Activity entry with L929 was “Non-toxic”.
The corresponding values for `O=C(NNC(=O)c1cc(C23CC4CC(CC(C4)C2)C3)c2ccccc2n1)NC1CCCCCCCCCCC1` are 1780 nM, 6.25 µg/mL (≈ 11.8 µM), 87% and “Non-toxic”.
In the same order, the values of `O=C(NNC(=O)c1cc(C23CC4CC(CC(C4)C2)C3)c2ccccc2n1)NC1CCCC1` are 2750 nM, 6.25 µg/mL (≈ 14.4 µM), 84% and “Non-toxic”.
The corresponding values for `Cc1cccc(C)c1NC(=S)NNC(=O)c1cc(C23CC4CC(CC(C4)C2)C3)c2ccccc2n1` are 12300 nM, 6.25 µg/mL (≈ 12.9 µM), 51% and “Non-toxic”.
In data set [2], `O=C(NNC(=S)Nc1ccc([N+](=O)[O-])cc1)c1cc(C23CC4CC(CC(C4)C2)C3)c2ccccc2n1` gave an IC50 of 794 nM and an MIC90 of 6.25 µg/mL (≈ 12.5 µM). For the same compound, testing at 6.25 µg/mL in data set [3] gave an inhibition of 94%. Besides, the Activity entry with L929 is “Non-toxic”.
